# Measurements: PMC6980386 (Traffic (Copenhagen, Denmark), 2019)
# How the values were obtained:
# [1] = target: FL huCD4 L10A;L18A (Homo sapiens, UniProt P01730, L10A/L18A); experiment: CADA down-modulation of cellular huCD4; format: cell-based; conditions: compared with single Leu-to-Ala mutants
# In short: (§1)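 HEK293T cells, seeded overnight in DMEM with 10% serum, 1 mM sodium pyruvate and 0.075% NaHCO₃, were lipofected with full-length human CD4 (WT or mutant). Test compound in DMSO was added 6 h post-transfection as 1:5 serial dilutions (50–0.016 μM) for 48 h. Surface CD4 was stained with FITC/APC anti-CD4 (SK3) and read by flow cytometry. IC50 is 50% of the untreated signal, from four-parameter fits of ≥3 replicate experiments. FC is mutant/WT mean IC50.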
# [2] = target: truncated huCD4 D1D2 K26A (Homo sapiens, UniProt P01730, K26A); experiment: Cell-free in vitro translation and translocation; format: biochemical
# In short: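 Proteinase K protection 30 min on ice, quenched with PMSF. Pellets washed in low-salt buffer (HEPES pH 7.6), then SDS-PAGE and phosphor imaging. Translocation normalised to untreated WT. Two to five independent experiments; Welch's t test.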
# [3] = target: huCD4_1–32-YFP A21V (Homo sapiens, UniProt P01730, A21V); experiment: CADA inhibition of huCD4_1–32-YFP secretion; format: cell-based
# In short: (§2)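 HEK293T cells were lipofected with human CD4 residues 1–32 fused to the N-terminus of YFP (secreted, no membrane anchor). Test compound was added 6 h post-transfection as 1:5 serial dilutions (50–0.016 μM) for 48 h. Supernatant was captured on GFP-Trap magnetic beads for 1 h, washed in PBS, and YFP was read by flow cytometry. IC50 is 50% of the untreated control, from four-parameter fits of ≥3 replicate experiments. FC is mutant/WT mean IC50.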
# [4] = target: huCD4_1–32-YFP K26A (Homo sapiens, UniProt P01730, K26A); experiment: CADA inhibition of huCD4_1–32-YFP secretion; format: cell-based
# In short: (§3)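 HEK293T cells were grown in DMEM with 10% FBS and 10 mM HEPES, seeded and left to adhere overnight, then transiently transfected with plasmid by Lipofectamine. Test compound was added 6 h after transfection as a 1:5 serial dilution (50 to 0.016 μM) for 48 h. Secreted YFP in the supernatant was captured on GFP-Trap magnetic beads for 1 h, washed with PBS and measured by flow cytometry. IC50 is the concentration that halves the signal relative to the untreated control, taken from a four-parameter fit of at least three replicate experiments. FC is the mutant mean IC50 divided by the WT mean IC50.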
# [5] = target: huCD4_1–32-YFP V13A (Homo sapiens, UniProt P01730, V13A); experiment: CADA inhibition of huCD4_1–32-YFP secretion; format: cell-based
# In short: as §3
# [6] = target: FL huCD4 L18A (Homo sapiens, UniProt P01730, L18A); experiment: CADA down-modulation of cellular huCD4; format: cell-based
# In short: as §1
# [7] = target: FL huCD4 V5A (Homo sapiens, UniProt P01730, V5A); experiment: CADA down-modulation of cellular huCD4; format: cell-based
# In short: as §1
# [8] = target: huCD4_1–32-YFP Q15A;P20A (Homo sapiens, UniProt P01730, P20A/Q15A); experiment: CADA inhibition of huCD4_1–32-YFP secretion; format: cell-based; conditions: HEK293T, 48h
# In short: as §3
# [9] = target: huCD4_1–32-YFP L16A (Homo sapiens, UniProt P01730, L16A); experiment: CADA inhibition of huCD4_1–32-YFP secretion; format: cell-based
# In short: as §3
# [10] = target: huCD4_1–32-YFP V29A (Homo sapiens, UniProt P01730, V29A); experiment: CADA inhibition of huCD4_1–32-YFP secretion; format: cell-based; conditions: + less, − more sensitive to CADA
# In short: as §3
# [11] = target: huCD4_1–32-YFP V5A (Homo sapiens, UniProt P01730, V5A); experiment: CADA inhibition of huCD4_1–32-YFP secretion; format: cell-based
# In short: as §3
# [12] = target: huCD4_1–32-YFP G25A (Homo sapiens, UniProt P01730, G25A); experiment: CADA inhibition of huCD4_1–32-YFP secretion; format: cell-based
# In short: as §2
# [13] = target: FL huCD4 K27A (Homo sapiens, UniProt P01730, K27A); experiment: CADA down-modulation of cellular huCD4; format: cell-based
# In short: as §1
# [14] = target: FL huCD4 K27E (Homo sapiens, UniProt P01730, K27E); experiment: CADA down-modulation of cellular huCD4; format: cell-based; conditions: HEK293T, 48h
# In short: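 Transient transfection of HEK293T cells (Lipofectamine), seeded the night before. Test compound added 6 h post-transfection as a serial 1:5 dilution from 50 to 0.016 μM, then 48 h culture. Surface CD4 stained with FITC- or APC-labelled anti-human CD4 (clone SK3) and read by flow cytometry. IC50 is the concentration reducing signal to 50% of untreated control, interpolated from four-parameter curves (≥3 replicate experiments; 95% CI).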
# [15] = target: truncated huCD4 D1D2 P20A (Homo sapiens, UniProt P01730, P20A); experiment: Cell-free in vitro translation and translocation; format: biochemical
# In short: (§4)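 Truncated huCD4 D1D2 (lacking glycosylation sites and membrane anchor) was made by PCR and transcribed with T7. Proteinase K protection ran 30 min on ice and was quenched with PMSF. Products were separated by SDS-PAGE and imaged by phosphor imaging. The SP-cleaved band was normalised to the matching control. Data are from 2–5 independent experiments, compared with WT by Welch t test.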
# [16] = target: FL huCD4 K27R (Homo sapiens, UniProt P01730, K27R); experiment: CADA down-modulation of cellular huCD4; format: cell-based; conditions: HEK293T, 48h
# In short: as §1
# [17] = test system: huCD4_1–32-YFP K27A; experiment: CADA inhibition of huCD4_1–32-YFP secretion; format: cell-based, human
# In short: as §3
# [18] = target: huCD4_1–32-YFP N2A (Homo sapiens, UniProt P01730, N2A); experiment: CADA inhibition of huCD4_1–32-YFP secretion; format: cell-based
# In short: as §3
# [19] = target: truncated huCD4 D1D2 L12A (Homo sapiens, UniProt P01730, L12A); experiment: Cell-free in vitro translation and translocation; format: biochemical; conditions: 15 μM CADA
# In short: as §4
# [20] = target: huCD4_1–32-YFP L12A (Homo sapiens, UniProt P01730, L12A); experiment: CADA inhibition of huCD4_1–32-YFP secretion; format: cell-based
# In short: as §3
# [21] = + less, − more sensitive to CADA
# [22] = read-out: Secreted YFP IC50 (μM) Mean, HEK293T, CADA 48h
# [23] = read-out: Cellular huCD4 IC50 (μM) Mean, HEK293T, CADA 48h
smiles,measurement,setting,value
"C=C1CN(S(=O)(=O)c2ccc(C)cc2)CCCN(Cc2ccccc2)CCCN(S(=O)(=O)c2ccc(C)cc2)C1 [CADA, Cyclotriazadisulfonamide]",sensitivity to CADA,[1],further enhanced the effect
same,sensitivity of translocation towards CADA compared to WT,[2]; 15 μM CADA,significantly reduced sensitivity to CADA
same,effect of CADA on co-translational translocation,[2]; increasing doses of CADA,"still responded to CADA, although to a lesser extent as compared to WT huCD4"
same,Secreted YFP FC (fold change of mean IC50 relative to WT),[3]; [21],−1.6
same,IC50,[3]; [22],0.77 µM
same,Secreted YFP FC (fold change of mean IC50 relative to WT),[4]; [21],>+39
same,IC50,[4]; [22],> 50 µM
same,Secreted YFP FC (fold change of mean IC50 relative to WT),[5]; [21],−2.8
same,IC50,[5]; [22],0.46 µM
same,Cellular huCD4 FC (fold change of mean IC50 relative to WT),[6]; [21],−5.4
same,IC50,[6]; [23],0.1 µM
same,Cellular huCD4 FC (fold change of mean IC50 relative to WT),[7]; [21],−1.9
same,IC50,[7]; [23],0.29 µM
same,sensitivity to CADA,[8],no longer responded to CADA
same,Secreted YFP FC (fold change of mean IC50 relative to WT),[9]; [21],−3.2
same,IC50,[9]; [22],0.4 µM
same,Secreted YFP FC (fold change of mean IC50 relative to WT),[10],−1.1
same,Secreted YFP FC (fold change of mean IC50 relative to WT),[11]; [21],−3.8
same,IC50,[11]; [22],0.33 µM
same,Secreted YFP FC (fold change of mean IC50 relative to WT),[12]; [21],−3.6
same,IC50,[12]; [22],0.35 µM
same,Cellular huCD4 FC (fold change of mean IC50 relative to WT),[13]; [21],+2.4
same,IC50,[13]; [23],1.3 µM
same,sensitivity to CADA,[14],copied the alanine substitution phenotypes
same,inhibitory effect of CADA on protein translocation compared to WT,[15]; 15 μM CADA,significantly reduced
same,effect of CADA on co-translational translocation,[15]; increasing doses of CADA,"still responded to CADA, although to a lesser extent as compared to WT huCD4"
same,sensitivity to CADA,[16],kept full sensitivity to CADA
same,Secreted YFP FC (fold change of mean IC50 relative to WT),[17]; [21],>+39
same,IC50,[17]; [22],> 50 µM
same,Secreted YFP FC (fold change of mean IC50 relative to WT),[18]; [21],−3.3
same,IC50,[18]; [22],0.39 µM
same,sensitivity of translocation towards CADA compared to WT,[19],higher sensitivity towards CADA
same,enhanced CADA sensitivity relative to WT,[20],5 fold
same,Secreted YFP FC (fold change of mean IC50 relative to WT),[20]; [21],−5.3
same,IC50,[20]; [22],0.24 µM
